Ba/F3 V617F tox: reduced viability of JAK2V617F-dependent Ba/F3 cells, primary screen, JAK2V617F inhibitor project, cell-based, Ba/F3 EpoR-JAK2V617F, luminescence; ATP luminescence; inhibition, % at 5.6 µM; 220,000 tested, 1.1% active; AID 1446, 2008;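 active = inhibition above the campaign mean plus 3 SD over all tested compounds, cut at about 24% in these data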;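 note: cytokine-independent growth of Ba/F3 cells driven by EpoR plus mutant JAK2; 0% = DMSO-treated cells and 100% = JAK inhibitor I control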
APP transl inh: inhibitors of APP translation via 5'UTR reporter, primary screen, APP 5'UTR luciferase, SH-SY5Y cells; SH-SY5Y APP 5'UTR-luciferase reporter, luminescence; inhibition, % at 2 µM; 190,000 tested, 0.82% active; AID 1285, 2008;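 active = inhibition above a set limit, derived from the sample mean plus 3 SD, cut at about 45% in these data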
bCat nuc transl: modulators of beta-catenin nuclear translocation, primary screen, imaging, HeLa cells, immunofluorescence, high-content. nuclear translocation activity, % at 5 µM. 190,000 tested, 0.3% active. AID 1665, 2009;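 active = nuclear translocation activity above 50% at 5 µM, with a well cell count of 50 or more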;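 note: per-cell ratio of nuclear to cytoplasmic median beta-catenin stain intensity; plate controls were DMSO negative control for no effect and GSK-3 inhibitor IX positive control for full effect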
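System: HeLa cells, endogenous beta-catenin; compound dosing: 5 µM primary single dose, 0.1% DMSO, 0.02–20 µM confirmation series; incubation: 24 h compound exposure at 37°C, 5% CO2; signal: beta-catenin immunofluorescence imaging with DAPI; evaluation: % activation, nuclear-to-cytoplasmic median beta-catenin signal ratio per cell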
IEC-6 tox: cytotoxicity in IEC-6 intestinal epithelial cells, primary screen, cytotoxicity control for KLF5 inhibitor project, cell-based, luminescence; IEC-6 cytotoxicity, luminescence viability; inhibition, % at 5 µM; 290,000 tested, 0.78% active; AID 1825, 2009; in the data active = inhibition above about 22%;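 note: 0% = plate median of test compound wells and 100% = cytotoxic reference compound wells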
MT stabilize HCS: microtubule stabilizers in HeLa cells, primary screen, imaging, high-content imaging; % tubulin-high responders, % at 10 µM; AID 2205, 2009; 200,000 tested, 0.83% active; HeLa tubulin immunostaining HCS, 24 h; share of cells brighter than vehicle mean+2SD;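 active = plate Z-score above 3 for both tubulin-high and condensed-nucleus cell shares, with cell loss under 80%, at 10 µM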;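 note: anti alpha tubulin signal scored within the nucleus-defined area of each cell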
BaF3 tox: parental Ba/F3 cell viability inhibition, counter-screen for JAK2V617F inhibitor project, murine pro-B, CellTiter-Glo luminescence | inhibition, % at 5.6 µM | CellTiter-Glo ATP luminescence | 220,000 tested, 1.1% active;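 active = inhibition above a per-campaign cutoff, the mean inhibition of all tested compounds plus 3 SD, cut at about 27% in these data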;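 note: 0% = DMSO wells and 100% = JAK Inhibitor I control wells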
* marks the source's active call; other numbers are inactive results; . = not tested or not shown. This is a sample that favours compounds with a hit; in the whole collection about 2.2% have one here.

SMILES	Ba/F3 V617F tox	APP transl inh	bCat nuc transl	IEC-6 tox	MT stabilize HCS	BaF3 tox
CC(=O)Nc1ccccc1NC(=O)C(F)(F)F	-3	-23	-5	3	4	1
Fc1ccc(-c2cn(-c3ccccc3)c3[n+]2CCS3)cc1	55*	.	0	0	.	60*
CCOC(=O)c1c(C)[nH]c(-c2csc(N)n2)c1C	3	73*	3	4	23	3
COn1c(C)c(C(C)=O)c2c3nonc3ccc21	2	-4	-2	2	7	96*
Cc1ccc([C@@H]2[C@@H]3C(=O)N(C)C(=O)[C@@H]3[C@@H]3C(=O)Nc4ccccc4C(=O)N23)cc1	.	.	.	0	.	.
O=C(CCCN1C(=O)S/C(=C\c2ccccc2)C1=O)NNC(=O)c1ccccc1O	-4	63*	1	0	3	4
N#CCC(=O)Nc1ccc(C(=O)NCCc2c[nH]c3ccccc23)cc1	.	.	.	2	.	.
Oc1ccc(Nc2nc(N3CCCC3)c3ccccc3n2)cc1	48*	8	1	13	5	61*
CC(C)/C=C(/C(=O)c1ccc(Cl)cc1Cl)n1cncn1	.	.	.	-7	.	.
Cc1cc(SCC(=O)N/N=C/c2ccccc2C(=O)O)c(C)cc1Br	.	.	.	-8	.	.
Cc1nc(-c2ccccc2)sc1C1(C)CC(c2cccc([N+](=O)[O-])c2)=NO1 (stereo not given)	.	.	2	.	.	.
COc1cccc2c1nc(C)c1cc(C)oc12	4	-4	0	6	3	7
CCn1c(CCNC(=O)c2cccs2)nnc1SCC(=O)Nc1ccc(Cl)cc1	0	-6	4	1	2	4
O=C1/C(=C\c2c(NCCOCCO)nc3ccccn3c2=O)SC(=S)N1Cc1ccco1	.	.	.	-9	.	.
CN(C)/C=C(/C(=O)c1ccccc1)n1cncn1	0	-2	0	0	6	3
CC1CCC(C(C)C)C(OC(=O)C[n+]2cccc(C(N)=O)c2)C1 (stereo not given)	0	-12	-1	-2	1	8
CCn1nc(C(=O)N2CCc3ccccc3C2)c2ccccc2c1=O	-2	17	0	1	16*	-3
CCOC(=O)C1=C(c2ccccc2)N=C2SCC(=O)N2C1c1cccc(OC)c1 (stereo not given)	1	61*	-8	-1	4	3
Cc1cc(C(=O)Nc2sc3c(c2C#N)CCCC3)no1	2	-92	-1	6	18*	1
CC(=O)NNC(=O)c1[nH]c2ccc(Cl)cc2c1-c1ccccc1	-1	.	2	-4	.	-1
O=C(N/N=C/c1ccc2c(c1)OCO2)c1cc(-c2ccccc2)nc2ccccc12	3	5	1	-1	29*	9
CC(=O)Nc1ccc(NC(=O)Cn2cnc3c(cnn3C(C)(C)C)c2=O)cc1	-3	-12	0	-4	5	2
COc1ccccc1C1C(C#N)=C(N)N(N(C)C)C2=C1C(=O)CC(C)(C)C2 (stereo not given)	.	.	.	-4	.	.
CC(=O)c1ccc(S(=O)(=O)N2CCN(C(=O)CSc3ccc(F)cc3)CC2)cc1	.	.	.	5	.	.
CCn1c2c(c(=N)c3ccccc31)CCC2	17	.	-2	7	.	46*
SMILES	Ba/F3 V617F tox	APP transl inh	bCat nuc transl	IEC-6 tox	MT stabilize HCS	BaF3 tox
COc1ccc(O)c(C(=O)c2cnn(-c3ccccn3)c2)c1	-3	-44	0	-3	5	-4
CC(=O)N1C=Cc2c(c(C)c3c([nH]c4ccccc43)c2C)C1	80*	.	-1	69*	.	69*
C#CC[N+](C)(C)CCCCCCCC	66*	-16	4	3	10	43*
COc1ccc(-c2cn3c(C)c(C(=O)Nc4cc(NC(C)=O)ccc4OC)sc3n2)cc1	49*	24	3	21	34*	44*
O=C(Cn1ncc(Cl)c(Cl)c1=O)N1CCN(Cc2ccccc2)CC1	1	90*	4	10	5	-3
COc1ccc2nc(N=Nc3ccc(O)c4ccccc34)sc2c1	0	74*	2	6	11	4
CCOC(=O)C1=C(CS(=O)(=O)c2ccccc2)NC(=O)NC1c1ccccc1OC (stereo not given)	.	.	.	-3	.	.
Cc1ccc2c(CN(C)Cc3ccc(OC(F)F)cc3)cc(=O)oc2c1C	.	.	.	4	.	.
O=C(COc1ncnc2sccc12)N1CCN(C(=O)c2ccco2)CC1	-2	-5	-2	-1	3	4
COc1cc(Cl)c(NS(=O)(=O)c2cc3[nH]c(=O)c(=O)[nH]c3cc2C)c(OC)c1	.	.	.	-1	.	.
Cc1ccc(O)c(NC(=O)C2CCCN2C(=O)OCc2ccccc2)c1 (stereo not given)	.	.	.	0	.	.
CCOc1ncccc1C(=O)OCC(=O)c1ccc(C)c(C)c1	1	4	.	-2	7	1
O=C(CSc1n[nH]c(-c2ccccc2)n1)NCc1cccc(C(=O)O)c1	1	-8	2	7	2	6
CCOc1ccc(C2CC(=O)NC3=C2C(=O)CCC3)cc1 (stereo not given)	0	1	-2	2	3	2
COc1ccc(C)cc1NC(=O)c1nnn(Cc2cccc(C(F)(F)F)c2)c1N	24*	1	1	-4	3	37*
COc1ccc(-c2cn(-c3ccc(Br)cc3)c3[n+]2CCS3)cc1	65*	-7	-1	2	4	78*
NS(=O)(=O)c1ccc(-c2ccc(/C=N/NC(=O)c3ccc([N+](=O)[O-])cc3)o2)cc1	-1	.	-2	4	.	50*
CCn1ncc(Br)c1C(=O)Nc1ccc(F)c([N+](=O)[O-])c1	-2	3	-3	25*	2	3
COc1ccc(C(=O)NCCN2CCOCC2)c(OC)c1OC	0	-17	1	-3	1	5
C=CCn1c(-c2ccc(S(=O)(=O)N3CCOCC3)cc2)csc1=Nc1ccccc1	-2	-4	-1	-4	2	-1
Cc1ccc(NC(=O)CCCc2ccccc2)c([N+](=O)[O-])c1	.	.	.	-2	.	.
O=C(Nc1ccccc1)c1nn(-c2ccccc2)c(=O)cc1C(F)(F)F	-7	-17	1	1	16*	-3
Cc1ccc(C#CC[N+]2(C)CCCCC2)cc1	54*	.	2	4	.	57*

Assay outcomes (PubChem)
